{"source": "paper PMC6995037", "about": "(Biochemistry, 2015)", "molecules": {"B1": {"name": "LC8 (natural protein)", "chain": "MSDRKAVIKNADMSEEMQQDAVDCATQALEKYNIEKDIAAYIKKEFDKKYNPTWHCIVGRNFGSYVTHETRHFIYFYLGQVAILLFKSG"}, "B2": {"name": "QT4p (peptide)", "peptide": "SYWSRSTTTQTDM"}, "B3": {"name": "Chica_(410–478) (domain or fragment, human, UniProt Q9H4H8 410-478, looked up)", "chain": "QTSITTACAGTQTAVITRIASSQTTIWSRSTTTQTDMDENILFPRGTQSTEGSPVSKMSVSRSSSLKSS"}, "B4": {"name": "QT1p (peptide)", "peptide": "SYRKAIDAATQTEE"}, "B5": {"name": "QT2p (peptide)", "peptide": "SYSVSEVGTQTSI"}, "B6": {"name": "ASCIZ: transcription factor ASCIZ with 17 motifs (protein, UniProt O43313 1-823, looked up)", "ATM interactor": "MAASEAAAAAGSAALAAGARAVPAATTGAAAAASGPWVPPGPRLRGSRPRPAGATQQPAVPAPPAGELIQPSVSELSRAVRTNILCTVRGCGKILPNSPALNMHLVKSHRLQDGIVNPTIRKDLKTGPKFYCCPIEGCPRGPERPFSQFSLVKQHFMKMHAEKKHKCSKCSNSYGTEWDLKRHAEDCGKTFRCTCGCPYASRTALQSHIYRTGHEIPAEHRDPPSKKRKMENCAQNQKLSNKTIESLNNQPIPRPDTQELEASEIKLEPSFEDSCGSNTDKQTLTTPPRYPQKLLLPKPKVALVKLPVMQFSVMPVFVPTADSSAQPVVLGVDQGSATGAVHLMPLSVGTLILGLDSEACSLKESLPLFKIANPIAGEPISTGVQVNFGKSPSNPLQELGNTCQKNSISSINVQTDLSYASQNFIPSAQWATADSSVSSCSQTDLSFDSQVSLPISVHTQTFLPSSKVTSSIAAQTDAFMDTCFQSGGVSRETQTSGIESPTDDHVQMDQAGMCGDIFESVHSSYNVATGNIISNSLVAETVTHSLLPQNEPKTLNQDIEKSAPIINFSAQNSMLPSQNMTDNQTQTIDLLSDLENILSSNLPAQTLDHRSLLSDTNPGPDTQLPSGPAQNPGIDFDIEEFFSASNIQTQTEESELSTMTTEPVLESLDIETQTDFLLADTSAQSYGCRGNSNFLGLEMFDTQTQTDLNFFLDSSPHLPLGSILKHSSFSVSTDSSDTETQTEGVSTAKNIPALESKVQLNSTETQTMSSGFETLGSLFFTSNETQTAMDDFLLADLAWNTMESQFSSVETQTSAEPHTVSNF"}}, "key": {"LC8 [1]": {"target": "T1, LC8 (Drosophila melanogaster, UniProt Q24117)", "conditions": "read-out: binding affinity; Pak1; cited from earlier work"}, "LC8 [2]": {"target": "T1, LC8", "assay": "Isothermal titration calorimetry of LC8 binding to Chica motif peptides", "conditions": "for relative affinity, in words: comparison between Chica motif peptides; for fold weaker affinity than QT1p: relative to QT1p (Kd 0.4 μM)", "outline": "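Synthetic peptides of Chica motifs, with added non-native N-terminal residues for solubility and A280 quantitation, at 280–300 μM final in 50 mM sodium phosphate, 50 mM NaCl, 0.5 mM sodium azide, pH 7.5. Titrated into 30–35 μM LC8 in the cell at 25 °C. Peak areas were fitted to a single-site model for N, Kd, ΔH and ΔS. Values are the average of three independent experiments.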"}, "Chica_(410–478)": {"target": "B3", "assay": "ITC"}, "LC8 [3]": {"target": "B1", "assay": "ITC"}, "LC8 [4]": {"target": "B1", "assay": "ITC", "remark": "listed apart in the source"}, "LC8 [5]": {"target": "T1, LC8", "conditions": "of 17 motifs; cited from earlier work"}}, "note": "“Also recorded” adds a separate entry of the source. Like-named read-outs stand apart in the source and are kept apart here. No end group written: not given here.", "data": [{"molecule": "Pak1: LC8 recognition motif of Pak1 (TPTRDVATSP)", "values": [{"measurement": "Kd", "setting": "LC8 [1]", "value": 42.7, "unit": "µM"}]}, {"molecule": "SYSVSEVGTQTSI [QT2p]", "values": [{"measurement": "relative affinity, in words", "setting": "LC8 [2]; ITC, listed as QT2", "value": "bind LC8 with a similar affinity"}, {"measurement": "fold weaker affinity than QT1p", "setting": "LC8 [2]", "value": "over 10 fold"}]}, {"molecule": "SYTTACAGTQTAV [QT3p]", "values": [{"measurement": "binding to LC8, in words", "setting": "LC8 [2]; ITC, 25 °C, pH 7.5", "value": "too weak to be measured accurately by ITC; also recorded: immeasurably weak"}]}, {"molecule": "SYWSRSTTTQTDM [QT4p]", "values": [{"measurement": "relative affinity, in words", "setting": "LC8 [2]; ITC", "value": "bind LC8 with a similar affinity"}, {"measurement": "fold weaker affinity than QT1p", "setting": "LC8 [2]", "value": "over 10 fold"}]}, {"molecule": "B1", "values": [{"measurement": "dH", "setting": "Chica_(410–478)", "value": "-7.6 ± 0.2", "unit": "kcal/mol"}, {"measurement": "stoichiometry N", "setting": "Chica_(410–478)", "value": 3}]}, {"molecule": "B2", "values": [{"measurement": "Kd", "setting": "LC8 [3]", "value": "5.2 ± 0.1", "unit": "µM"}, {"measurement": "dH", "setting": "LC8 [3]", "value": "-8.2 ± 0.1", "unit": "kcal/mol"}, {"measurement": "stoichiometry N", "setting": "LC8 [3]", "value": 1}]}, {"molecule": "B3", "values": [{"measurement": "Kd", "setting": "LC8 [4]", "value": "0.4 ± 0.1", "unit": "µM"}]}, {"molecule": "B4", "values": [{"measurement": "dH", "setting": "LC8 [3]", "value": "-6.8 ± 0.2", "unit": "kcal/mol"}, {"measurement": "stoichiometry N", "setting": "LC8 [3]", "value": 1}]}, {"molecule": "B5", "values": [{"measurement": "Kd", "setting": "LC8 [3]", "value": "6.3 ± 0.4", "unit": "µM"}, {"measurement": "dH", "setting": "LC8 [3]", "value": "-8.5 ± 1.1", "unit": "kcal/mol"}, {"measurement": "stoichiometry N", "setting": "LC8 [3]", "value": 1}]}, {"molecule": "B6", "values": [{"measurement": "number of motifs that bind LC8", "setting": "LC8 [5]", "value": 11}]}]}
